From publication PMC3774010 (Cancer research, 2013)

Experiments:
A549 cells = assay: SRB cell growth assay, A549; assay type: cell-based, human; settings: A549, 72 h
How it was run: (§1)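 Cells seeded at 6×10^3–8×10^3 per well, grown overnight, then exposed 72 h to test compound (0, 0.5, 1, 2, 5, 10, 30 µM). Surviving fraction measured by sulforhodamine B protein staining; IC50 calculated from the dose series. Data given as mean ± S.D.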

H157 cells = assay: SRB cell growth assay, H157; assay type: cell-based, human
How it was run: as §1

H1299 cells [1] = assay: SRB cell growth assay, H1299; assay type: cell-based, human
How it was run: as §1

Bcl-w = biological target: T1, Bcl-w (Homo sapiens, UniProt Q92843); assay: Competition fluorescence polarization assay with Bak BH3 peptide, Bcl-w; assay type: binding; settings: 0.1~500nM
T1 sequence (Q92843 1-193): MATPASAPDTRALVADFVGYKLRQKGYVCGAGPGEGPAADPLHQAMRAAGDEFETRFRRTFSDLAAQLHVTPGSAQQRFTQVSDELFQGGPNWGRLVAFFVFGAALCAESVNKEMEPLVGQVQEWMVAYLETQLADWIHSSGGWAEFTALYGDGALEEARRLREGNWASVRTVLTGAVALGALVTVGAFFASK

human Bcl-XL protein = human Bcl-XL protein (Homo sapiens, UniProt Q07817); assay: Competition fluorescence polarization assay with Bak BH3 peptide, Bcl-XL; assay type: binding; settings: purified Bcl-XL 6nM, Bak BH3 peptide 3nM
Bcl2 = Bcl2 (Homo sapiens, UniProt P10415); assay: Competition fluorescence polarization assay with Bak BH3 peptide, Bcl2; assay type: binding; settings: 0.1~500nM
[2] = test system: A549-P and A549-IRR cells; assay: Cell growth of A549-P and A549-IRR cells; assay type: cell-based, human; settings: colony formation 10 days, SRB 72h
Bfl-1/A1 = biological target: T2, Bfl-1/A1 (Homo sapiens, UniProt Q16548); assay: Competition fluorescence polarization assay with Bak BH3 peptide, Bfl-1/A1; assay type: binding; settings: 0.1~500nM
T2 sequence (Q16548 1-175): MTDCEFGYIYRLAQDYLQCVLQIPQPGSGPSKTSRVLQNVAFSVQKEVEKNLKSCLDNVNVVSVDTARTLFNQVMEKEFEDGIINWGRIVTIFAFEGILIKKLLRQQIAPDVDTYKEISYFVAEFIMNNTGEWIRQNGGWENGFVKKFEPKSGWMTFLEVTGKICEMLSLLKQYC

Mcl-1 = Mcl-1 (Homo sapiens, UniProt Q07820); assay: Competition fluorescence polarization assay with Bak BH3 peptide, Mcl-1; assay type: binding; settings: 0.1~500nM
H1299 cells [3] = assay: Colony formation assay in Bcl-XL shRNA H1299 cells; assay type: cell-based, human
Nu/Nu nude mice [4] = assay: In vivo toxicity: body weight, blood analysis, histopathology; settings: for platelet reduction compared with ABT-737: 30mg/kg/d i.p. for 14 days
How it was run: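 Nu/Nu mice given test compound i.p. daily at various doses (dose-finding: 10–50 mg/kg/d up to 25 days, 6 mice/dose; xenograft mice: 30 mg/kg/d for 14 days). Body weight recorded every other day. Terminal cardiac-puncture blood (250 µL, EDTA) under anaesthesia analyzed for WBC, RBC, platelets, ALT, AST, BUN. Organs examined by H&E histology.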

[5] = test system: normal human bronchial epithelial cells (BEAS-2B); assay: Cytotoxicity in lung cancer cells versus normal bronchial epithelial cells; assay type: cell-based
How it was run: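 Cells were seeded at 6×10^3–8×10^3 per well, grown overnight, then treated 72 h. Surviving fraction read by sulforhodamine B protein-stain assay. BEAS-2B and A549 were kept in DMEM/F-12 with 10% FBS, and H1299 in RPMI 1640 with 5% FBS plus 5% bovine serum. Lung cancer lines received 0, 0.5, 1, 2, 5, 10 or 30µM.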

[6] = test system: H1299 lung cancer xenografts; assay: H1299 lung cancer xenografts in nude mice; assay type: in vivo; settings: for anti-tumor efficacy compared with ABT-737: 30mg/kg/d i.p. for 14 days
Cyt c release = assay: Cytochrome c release from mitochondria in H1299 cells; assay type: cell-based, human
How it was run: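 Test compound given to H1299 cells at increasing concentrations (0.1–5µM) for 24 h. Subcellular fractionation separated mitochondrial and cytosolic fractions. Cytochrome c detected in the fractions by Western blot, with prohibitin as the mitochondrial marker.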

[7] = test system: A549-P and A549-IRR xenografts; assay: A549-P and A549-IRR lung cancer xenografts in mice; assay type: in vivo
Nu/Nu nude mice [8] = settings: mouse, in vivo, ip
Bak = Bak oligomerization; assay type: cell-based, human; settings: H1299 cells, BMH cross-linking
How it was run: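 H1299 cells exposed to increasing test compound concentrations (0.1–5µM) for 24 h. Mitochondria isolated by subcellular fractionation and taken up in PBS (pH7.2) conjugation buffer. BMH and EDTA added to cross-link Bak sulfhydryls, 1 h at room temperature, then DTT quench for 15 min at room temperature. Products resolved by SDS-PAGE and Western blotted with anti-Bak.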

Bcl-XL/Bak = Bcl-XL/Bak (Homo sapiens, UniProt Q07817); assay: Co-immunoprecipitation of Bcl-XL/Bak in H1299 cells; assay type: cell-based; settings: 0.1–5µM, 24 h
How it was run: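 H1299 cells treated 24 h with test compound at 0.1–5 µM. Lysates were immunoprecipitated with a Bcl-XL antibody (normal IgG as IP control), and co-precipitated Bak and Bcl-XL were detected by Western blot. Total-lysate Bcl-XL and Bak levels were also blotted.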

Nu/Nu nude mice [9] = assay: Maximum tolerated dose
Bcl-XL/Bax = Bcl-XL/Bax (Homo sapiens, UniProt Q07817); assay: Bcl-XL/Bax complex disruption in cells; assay type: cell-based
Bcl-XL/Bax, sequence (Q07817 whole entry): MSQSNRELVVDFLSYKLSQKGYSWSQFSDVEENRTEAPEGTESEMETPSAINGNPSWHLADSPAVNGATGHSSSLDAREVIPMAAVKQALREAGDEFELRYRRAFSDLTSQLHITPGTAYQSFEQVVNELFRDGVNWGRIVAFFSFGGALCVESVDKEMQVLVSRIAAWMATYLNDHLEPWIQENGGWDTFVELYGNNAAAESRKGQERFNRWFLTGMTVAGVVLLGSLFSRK

Mcl-1, sequence (Q07820 whole entry): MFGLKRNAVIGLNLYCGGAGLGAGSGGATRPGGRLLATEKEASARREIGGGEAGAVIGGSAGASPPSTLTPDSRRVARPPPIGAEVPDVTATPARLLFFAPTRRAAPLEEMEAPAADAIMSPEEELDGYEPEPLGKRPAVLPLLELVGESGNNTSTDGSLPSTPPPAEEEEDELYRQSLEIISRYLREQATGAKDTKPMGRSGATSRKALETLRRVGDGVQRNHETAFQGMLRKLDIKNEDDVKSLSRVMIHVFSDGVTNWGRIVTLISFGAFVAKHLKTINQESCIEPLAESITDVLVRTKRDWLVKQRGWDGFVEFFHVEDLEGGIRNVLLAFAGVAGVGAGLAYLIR
human Bcl-XL protein, sequence (Q07817 whole entry): as the sequence (Q07817 whole entry) above
Bcl2, sequence (P10415 whole entry): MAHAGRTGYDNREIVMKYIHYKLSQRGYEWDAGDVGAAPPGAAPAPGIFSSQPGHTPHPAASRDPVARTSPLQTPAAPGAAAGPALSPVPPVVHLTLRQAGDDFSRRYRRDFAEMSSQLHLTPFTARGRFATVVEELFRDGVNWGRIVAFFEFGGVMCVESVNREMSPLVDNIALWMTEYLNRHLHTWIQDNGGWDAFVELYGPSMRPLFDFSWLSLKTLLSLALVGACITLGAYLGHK
Bcl-XL/Bak, sequence (Q07817 whole entry): as the sequence (Q07817 whole entry) above

Structure (SMILES) | IC50 (A549 cells; SRB assay) [µM] | binding affinity with Bcl-w (Bcl-w) | IC50 (H157 cells; H157, 72 h, SRB assay) [µM] | Ki (human Bcl-XL protein) [µM] | binding affinity with Bcl2 (Bcl2) | sensitivity of A549-P and A549-IRR cells [2] | binding affinity with Bfl-1/A1 (Bfl-1/A1) | binding affinity with Mcl-1 (Mcl-1) | sensitivity of H1299 cells after depletion of endogenous Bcl-XL (H1299 cells [3]) | IC50 (H1299 cells [1]; H1299, 72 h, SRB assay) [µM] | platelet reduction compared with ABT-737 (Nu/Nu nude mice [4]) | cytotoxicity against lung cancer cells compared to normal human bronchial epithelial cells [5] | anti-tumor efficacy compared with ABT-737 ([6]; H1299 xenografts) | other results
CN(C)CC[C@H](CSc1ccccc1)Nc1ccc(S(=O)(=O)NC(=O)c2ccc(N3CCN(Cc4ccccc4-c4ccc(Cl)cc4)CC3)cc2)cc1[N+](=O)[O-] [ABT-737, reference compound] |  |  |  |  |  |  |  |  |  |  |  |  |  | IC50 (A549 cells; Homo sapiens): 19.4 ± 1.23 µM; IC50 (H157 cells; Homo sapiens, NCI-H157, 72 h): 27.6 ± 1.49 µM; IC50 (H1299 cells [1]; Homo sapiens, NCI-H1299, 72 h): 40.5 ± 3.56 µM
CCOc1ccc2nc3cc(N=Nc4ccc(N)nc4N)ccc3c(N)c2c1 [BXI-61] | 3.17 ± 0.28 | very low binding affinities | 5.71 ± 0.49 | 0.0148 ± 0.00154 | very low binding affinities | remained sensitive | very low binding affinities | very low binding affinities | significantly reduced the sensitivity | 1.79 ± 0.12 | less effect on platelet than ABT-737 | relatively selective cytotoxicity | more potent efficacy against human lung cancer than ABT-737 | normal tissue toxicities (Nu/Nu nude mice [4]; 40mg/kg/d): without significant normal tissue toxicities except for a slight decrease in platelets; potency against lung cancer in vivo ([6]; 40mg/kg/d): high potency against lung cancer
CCOc1ccc(-c2nc3ccc(-c4nc5ccc(N6CCN(C)CC6)cc5[nH]4)cc3[nH]2)cc1 [BXI-72] | 0.68 ± 0.08 | very low binding affinities | 1.87 ± 0.16 | 0.0009 ± 0.00015 | very low binding affinities | remained sensitive | very low binding affinities | very low binding affinities | significantly reduced the sensitivity | 0.49 ± 0.12 | less effect on platelet than ABT-737 | relatively selective cytotoxicity | more potent efficacy against human lung cancer than ABT-737 | Cyt c release from mitochondria (Cyt c release): facilitate Cyt c release from mitochondria; effect on tumors derived from A549-P and A549-IRR cells ([7]; 20mg/kg/d ×18): repressed tumors derived from both A549-P and A549-IRR cells; normal tissue toxicities ([7]; A549 xenograft mice, 20mg/kg/d): no significant normal tissue toxicities; maximum tolerated dose (MTD) (Nu/Nu nude mice [8]): 30~40 mg/kg/d; Bak oligomerization (Bak): facilitated the formation of Bak dimers, trimers and multimers; Bcl-XL/Bak dissociation (Bcl-XL/Bak): dose-dependent Bcl-XL/Bak dissociation; lethality (Nu/Nu nude mice [9]; 50mg/kg/d i.p., six mice, within 10 days): uniformly lethal; death (Nu/Nu nude mice [9]; 10 to 30mg/kg/d i.p., after 25 days of daily administration): no death recorded; Bcl-XL/Bax complexes (Bcl-XL/Bax): disrupts Bcl-XL/Bax complexes; liver histology (Nu/Nu nude mice [4]; 50mg): hepatocellular necrosis; ALT, AST, BUN, WBC and RBC (Nu/Nu nude mice [4]; 10–30mg/kg/d): no significant increases in ALT, AST and BUN or decreases in WBC and RBC; histopathology of normal tissues (Nu/Nu nude mice [4]; 10–30mg/kg/d): no evidence of normal tissue toxicities; body weight (Nu/Nu nude mice [4]; 20–30mg/kg): well tolerated without weight loss; ALT, AST and BUN (Nu/Nu nude mice [4]; 40–50mg/kg/d for two weeks): increases in ALT, AST and BUN; platelets (Nu/Nu nude mice [4]; increased doses of BXI-72, mice): dose-dependent reduction of platelets; effect on established lung cancer xenografts ([6]; H1299 xenografts, 10, 20 and 30mg/kg/d i.p. for 14 days): dose-dependent regression; apoptosis in tumor tissues (active caspase 3 IHC) ([6]; H1299 xenografts, 10-30mg/kg/d i.p. 14 days): dose-dependent apoptosis
